{"source": "ChEMBL document CHEMBL1649483", "about": "“Molecular analysis of the gyrA and gyrB quinolone resistance-determining regions of fluoroquinolone-resistant Clostridium difficile mutants selected in vitro” (2009)", "type_in_all_cases": "functional", "key": {"Clostridioides difficile [1]": {"test_system": "Clostridioides difficile", "assay": "Antimicrobial activity against Clostridium difficile A422 expressing tcdA and tcdB gene by Etest method", "how_it_was_run": "(§1)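 Parent clinical or nontoxigenic isolate tested for gatifloxacin susceptibility by Etest, run per the manufacturer's instructions; a fluoroquinolone breakpoint of 8 μg/ml was applied.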"}, "Clostridioides difficile [2]": {"test_system": "Clostridioides difficile", "assay": "Antimicrobial activity against Clostridium difficile 630i harboring GyrB […] mutant gene selected after 8 ug/ml of moxifloxacin by Etest method", "how_it_was_run": "(§2)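 Stable in vitro-selected mutant tested for gatifloxacin susceptibility by Etest, per the manufacturer's instructions, with an 8 μg/ml breakpoint. For selection, the parent was grown in antibiotic-free brain heart infusion (BHI) for 24 h at 35°C under anaerobic conditions. […] Later steps used double the MIC. Stability was confirmed by three subcultures.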"}, "Clostridioides difficile [3]": {"test_system": "Clostridioides difficile", "assay": "Antimicrobial activity against Clostridium difficile C253a selected after 2 ug/ml of moxifloxacin by Etest method"}, "Clostridioides difficile [4]": {"test_system": "Clostridioides difficile", "assay": "Antimicrobial activity against Clostridium difficile A422d selected after 4 ug/ml of moxifloxacin by Etest method", "how_it_was_run": "as §2"}, "Clostridioides difficile [5]": {"test_system": "Clostridioides difficile", "assay": "Antimicrobial activity against Clostridium difficile 630a selected after 2 ug/ml of moxifloxacin by Etest method", "how_it_was_run": "as §2"}, "Clostridioides difficile [6]": {"test_system": "Clostridioides difficile", "assay": "Antimicrobial activity against Clostridium difficile A422D harboring GyrB Leu451Phe mutant gene selected after 8 ug/ml of levofloxacin by Etest method", "how_it_was_run": "as §2"}, "Clostridioides difficile [7]": {"test_system": "Clostridioides difficile", "assay": "Antimicrobial activity against Clostridium difficile BI2D harboring GyrB Glu466Lys mutant gene selected after 8 ug/ml of levofloxacin by Etest method", "how_it_was_run": "as §2"}, "Clostridioides difficile [8]": {"test_system": "Clostridioides difficile", "assay": "Antimicrobial activity against Clostridium difficile CD5c harboring GyrB Ser416Ala mutant gene selected after 2 ug/ml of moxifloxacin by Etest method"}, "Clostridioides difficile [9]": {"test_system": "Clostridioides difficile", "assay": "Antimicrobial activity against Clostridium difficile C253g harboring GyrA Ala118Ser mutant gene selected after 8 ug/ml of moxifloxacin by Etest method"}, "Clostridioides difficile [10]": {"test_system": "Clostridioides difficile", "assay": "Antimicrobial activity against Clostridium difficile 630h harboring GyrB […] mutant gene selected after 8 ug/ml of moxifloxacin by Etest method", "how_it_was_run": "as §2"}, "Clostridioides difficile [11]": {"test_system": "Clostridioides difficile", "assay": "Antimicrobial activity against Clostridium difficile C253h harboring GyrA Ala118Ser mutant gene selected after 8 ug/ml of moxifloxacin by Etest method"}, "Clostridioides difficile [12]": {"test_system": "Clostridioides difficile", "assay": "Antimicrobial activity against Clostridium difficile CD5d harboring GyrB Ser416Ala mutant gene selected after 4 ug/ml of moxifloxacin by Etest method"}, "Clostridioides difficile [13]": {"test_system": "Clostridioides difficile", "assay": "Antimicrobial activity against Clostridium difficile CD5E harboring GyrB Ser416Ala mutant gene selected after 8 ug/ml of levofloxacin by Etest method"}, "Clostridioides difficile [14]": {"test_system": "Clostridioides difficile", "assay": "Antimicrobial activity against Clostridium difficile C253 expressing tcdA and tcdB gene by Etest method", "how_it_was_run": "as §1"}, "Clostridioides difficile [15]": {"test_system": "Clostridioides difficile", "assay": "Antimicrobial activity against Clostridium difficile A422G harboring GyrA Thr82Ile and GyrB Leu451Phe mutant genes selected after 8 ug/ml of levofloxacin by Etest method", "how_it_was_run": "as §2"}, "Clostridioides difficile [16]": {"test_system": "Clostridioides difficile", "assay": "Antimicrobial activity against Clostridium difficile BI2b harboring GyrB Arg447Lys mutant gene selected after 2 ug/ml of moxifloxacin by Etest method", "how_it_was_run": "as §2"}, "Clostridioides difficile [17]": {"test_system": "Clostridioides difficile", "assay": "Antimicrobial activity against Clostridium difficile C253F selected after 8 ug/ml of levofloxacin by Etest method"}, "Clostridioides difficile [18]": {"test_system": "Clostridioides difficile", "assay": "Antimicrobial activity against Clostridium difficile 630g harboring GyrB […] mutant gene selected after 8 ug/ml of moxifloxacin by agar dilution method"}, "Clostridioides difficile [19]": {"test_system": "Clostridioides difficile", "assay": "Antimicrobial activity against Clostridium difficile C253B selected after 4 ug/ml of levofloxacin by agar dilution method"}, "Clostridioides difficile [20]": {"test_system": "Clostridioides difficile", "assay": "Antimicrobial activity against Clostridium difficile BI2d harboring GyrB Arg447Lys and Asp426Asn mutant gene selected after 32 ug/ml of moxifloxacin by agar dilution method"}, "Clostridioides difficile [21]": {"test_system": "Clostridioides difficile", "assay": "Antimicrobial activity against Clostridium difficile 630B selected after 4 ug/ml of levofloxacin by agar dilution method"}, "Clostridioides difficile [22]": {"test_system": "Clostridioides difficile", "assay": "Antimicrobial activity against Clostridium difficile 630i harboring GyrB […] mutant gene selected after 8 ug/ml of moxifloxacin by agar dilution method"}, "Clostridioides difficile [23]": {"test_system": "Clostridioides difficile", "assay": "Antimicrobial activity against Clostridium difficile BI2C selected after 4 ug/ml of levofloxacin by agar dilution method"}, "Clostridioides difficile [24]": {"test_system": "Clostridioides difficile", "assay": "Antimicrobial activity against Clostridium difficile 630c selected after 2 ug/ml of moxifloxacin by agar dilution method"}, "Clostridioides difficile [25]": {"test_system": "Clostridioides difficile", "assay": "Antimicrobial activity against Clostridium difficile 630f selected after 4 ug/ml of moxifloxacin by agar dilution method"}, "Clostridioides difficile [26]": {"test_system": "Clostridioides difficile", "assay": "Antimicrobial activity against Clostridium difficile A422b selected after 2 ug/ml of moxifloxacin by agar dilution method"}, "Clostridioides difficile [27]": {"test_system": "Clostridioides difficile", "assay": "Antimicrobial activity against Clostridium difficile BI2E harboring GyrB Glu466Lys mutant gene selected after 8 ug/ml of levofloxacin by agar dilution method"}, "Clostridioides difficile [28]": {"test_system": "Clostridioides difficile", "assay": "Antimicrobial activity against Clostridium difficile CD5h harboring GyrA Ala118Ser, Thr82Ala and GyrB Ser416Ala mutant genes selected after 8 ug/ml of moxifloxacin by agar dilution method"}, "Clostridioides difficile [29]": {"test_system": "Clostridioides difficile", "assay": "Antimicrobial activity against Clostridium difficile 630h harboring GyrB […] mutant gene selected after 8 ug/ml of moxifloxacin by agar dilution method"}, "Clostridioides difficile [30]": {"test_system": "Clostridioides difficile", "assay": "Antimicrobial activity against Clostridium difficile CD5 1-g harboring GyrA Ala92Glu and GyrB Ser416Ala mutant genes selected after 8 ug/ml of moxifloxacin by agar dilution method"}, "Clostridioides difficile [31]": {"test_system": "Clostridioides difficile", "assay": "Antimicrobial activity against Clostridium difficile 630 expressing tcdA and tcdB gene by agar dilution method"}, "Clostridioides difficile [32]": {"test_system": "Clostridioides difficile", "assay": "Antimicrobial activity against Clostridium difficile CD5c harboring GyrB Ser416Ala mutant gene selected after 2 ug/ml of moxifloxacin by agar dilution method"}, "Clostridioides difficile [33]": {"test_system": "Clostridioides difficile", "assay": "Antimicrobial activity against Clostridium difficile C253F selected after 8 ug/ml of levofloxacin by agar dilution method"}, "Clostridioides difficile [34]": {"test_system": "Clostridioides difficile", "assay": "Antimicrobial activity against Clostridium difficile C253A selected after 4 ug/ml of levofloxacin by agar dilution method"}, "Clostridioides difficile [35]": {"test_system": "Clostridioides difficile", "assay": "Antimicrobial activity against Clostridium difficile BI2 by agar dilution method"}, "Clostridioides difficile [36]": {"test_system": "Clostridioides difficile", "assay": "Antimicrobial activity against Clostridium difficile C253E selected after 8 ug/ml of levofloxacin by agar dilution method"}, "Clostridioides difficile [37]": {"test_system": "Clostridioides difficile", "assay": "Antimicrobial activity against Clostridium difficile CD5E harboring GyrB Ser416Ala mutant gene selected after 8 ug/ml of levofloxacin by agar dilution method"}, "Clostridioides difficile [38]": {"test_system": "Clostridioides difficile", "assay": "Antimicrobial activity against Clostridium difficile C253d selected after 4 ug/ml of moxifloxacin by agar dilution method"}, "Clostridioides difficile [39]": {"test_system": "Clostridioides difficile", "assay": "Antimicrobial activity against Clostridium difficile A422 expressing tcdA and tcdB gene by agar dilution method"}, "Clostridioides difficile [40]": {"test_system": "Clostridioides difficile", "assay": "Antimicrobial activity against Clostridium difficile 630a selected after 2 ug/ml of moxifloxacin by agar dilution method"}, "Clostridioides difficile [41]": {"test_system": "Clostridioides difficile", "assay": "Antimicrobial activity against Clostridium difficile A422g harboring GyrA Asp81Asn mutant gene selected after 8 ug/ml of moxifloxacin by agar dilution method"}}}
{"smiles": "COc1c(N2CCNC(C)C2)c(F)cc2c(=O)c(C(=O)O)cn(C3CC3)c12", "note": "(stereo unspecified) [GATIFLOXACIN]", "values": [{"measurement": "MIC", "setting": "Clostridioides difficile [1]", "value": 0.75, "unit": "µg/mL"}, {"measurement": "MIC", "setting": "Clostridioides difficile [2]", "value": "≥ 32", "unit": "µg/mL"}, {"measurement": "MIC", "setting": "Clostridioides difficile [3]", "value": 1, "unit": "µg/mL"}, {"measurement": "MIC", "setting": "Clostridioides difficile [4]", "value": 1.5, "unit": "µg/mL"}, {"measurement": "MIC", "setting": "Clostridioides difficile [5]", "value": 0.75, "unit": "µg/mL"}, {"measurement": "MIC", "setting": "Clostridioides difficile [6]", "value": 2, "unit": "µg/mL"}, {"measurement": "MIC", "setting": "Clostridioides difficile [7]", "value": "≥ 32", "unit": "µg/mL"}, {"measurement": "MIC", "setting": "Clostridioides difficile [8]", "value": 0.75, "unit": "µg/mL"}, {"measurement": "MIC", "setting": "Clostridioides difficile [9]", "value": 8, "unit": "µg/mL"}, {"measurement": "MIC", "setting": "Clostridioides difficile [10]", "value": "≥ 32", "unit": "µg/mL"}, {"measurement": "MIC", "setting": "Clostridioides difficile [11]", "value": 8, "unit": "µg/mL"}, {"measurement": "MIC", "setting": "Clostridioides difficile [12]", "value": 0.75, "unit": "µg/mL"}, {"measurement": "MIC", "setting": "Clostridioides difficile [13]", "value": 2, "unit": "µg/mL"}, {"measurement": "MIC", "setting": "Clostridioides difficile [14]", "value": 0.5, "unit": "µg/mL"}, {"measurement": "MIC", "setting": "Clostridioides difficile [15]", "value": "≥ 32", "unit": "µg/mL"}, {"measurement": "MIC", "setting": "Clostridioides difficile [16]", "value": 1.5, "unit": "µg/mL"}, {"measurement": "MIC", "setting": "Clostridioides difficile [17]", "value": 1, "unit": "µg/mL"}]}
{"smiles": "C[C@H]1COc2c(N3CCN(C)CC3)c(F)cc3c(=O)c(C(=O)O)cn1c23.C[C@H]1COc2c(N3CCN(C)CC3)c(F)cc3c(=O)c(C(=O)O)cn1c23.O", "note": "[LEVOFLOXACIN]", "values": [{"measurement": "MIC", "setting": "Clostridioides difficile [18]", "value": 64, "unit": "µg/mL"}, {"measurement": "MIC", "setting": "Clostridioides difficile [19]", "value": 1, "unit": "µg/mL"}, {"measurement": "MIC", "setting": "Clostridioides difficile [20]", "value": 64, "unit": "µg/mL"}, {"measurement": "MIC", "setting": "Clostridioides difficile [21]", "value": 1, "unit": "µg/mL"}, {"measurement": "MIC", "setting": "Clostridioides difficile [22]", "value": 64, "unit": "µg/mL"}, {"measurement": "MIC", "setting": "Clostridioides difficile [23]", "value": 1, "unit": "µg/mL"}, {"measurement": "MIC", "setting": "Clostridioides difficile [24]", "value": 4, "unit": "µg/mL"}, {"measurement": "MIC", "setting": "Clostridioides difficile [25]", "value": 4, "unit": "µg/mL"}, {"measurement": "MIC", "setting": "Clostridioides difficile [26]", "value": 4, "unit": "µg/mL"}, {"measurement": "MIC", "setting": "Clostridioides difficile [27]", "value": 16, "unit": "µg/mL"}, {"measurement": "MIC", "setting": "Clostridioides difficile [28]", "value": 64, "unit": "µg/mL"}, {"measurement": "MIC", "setting": "Clostridioides difficile [29]", "value": 64, "unit": "µg/mL"}, {"measurement": "MIC", "setting": "Clostridioides difficile [30]", "value": 16, "unit": "µg/mL"}, {"measurement": "MIC", "setting": "Clostridioides difficile [31]", "value": 2, "unit": "µg/mL"}, {"measurement": "MIC", "setting": "Clostridioides difficile [32]", "value": 2, "unit": "µg/mL"}, {"measurement": "MIC", "setting": "Clostridioides difficile [33]", "value": 2, "unit": "µg/mL"}, {"measurement": "MIC", "setting": "Clostridioides difficile [34]", "value": 1, "unit": "µg/mL"}, {"measurement": "MIC", "setting": "Clostridioides difficile [35]", "value": 2, "unit": "µg/mL"}, {"measurement": "MIC", "setting": "Clostridioides difficile [36]", "value": 2, "unit": "µg/mL"}, {"measurement": "MIC", "setting": "Clostridioides difficile [37]", "value": 2, "unit": "µg/mL"}, {"measurement": "MIC", "setting": "Clostridioides difficile [38]", "value": 4, "unit": "µg/mL"}, {"measurement": "MIC", "setting": "Clostridioides difficile [39]", "value": 2, "unit": "µg/mL"}, {"measurement": "MIC", "setting": "Clostridioides difficile [40]", "value": 4, "unit": "µg/mL"}, {"measurement": "MIC", "setting": "Clostridioides difficile [41]", "value": 64, "unit": "µg/mL"}]}
